Values after ≈ are worked out from the molar mass of the structure shown. Active and inactive are the calls of the source. No cut-off for these calls is given here.
Assays:
[1] = molecular target: T1, D-alanyl-D-alanine dipeptidase (Enterococcus faecium, UniProt Q06241); test: Inhibition of D,D-dipeptidase activity Van X in Enterococcus faecium ATCC 51559 using D-alanyl-(R)-phenylthioglycine substrate
T1 sequence (Q06241 whole entry): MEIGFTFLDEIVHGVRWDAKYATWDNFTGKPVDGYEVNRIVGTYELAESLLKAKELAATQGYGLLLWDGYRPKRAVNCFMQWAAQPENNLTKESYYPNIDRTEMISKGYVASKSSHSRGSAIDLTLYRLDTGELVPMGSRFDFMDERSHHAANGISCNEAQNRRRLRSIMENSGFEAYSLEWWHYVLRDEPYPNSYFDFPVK
In short: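 Continuous DTNB-coupled VanX assay on soluble extract (100 mM Tris pH 7.5, 412 nm, 22°C). d-Alanyl-(R)-phenylthioglycine was 0.125–0.75 mM and the phosphonamidate inhibitor N-[(1-aminoethyl)hydroxyphosphinyl]-d-alanine 25–324 μM. Ki came from fitting initial rates to a competitive inhibition model.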

[2] = tested on: Enterococcus faecium; test: Induction of VanX activity in Enterococcus faecium ATCC 51559 expressing Van A gene by high-performance liquid chromatography; format: functional, organism-based
[3] = tested on: Enterococcus faecalis; test: Induction of VanX activity in Enterococcus faecalis BM4110 expressing Van A gene by high-performance liquid chromatography; format: functional, organism-based
[4] = tested on: Enterococcus faecalis; test: Induction of VanX activity in Enterococcus faecalis ATCC 51299 expressing Van B gene by high-performance liquid chromatography; format: functional, organism-based
[5] = tested on: Enterococcus faecalis; test: Induction of VanX activity in Enterococcus faecalis ATCC 51575 expressing Van B gene by high-performance liquid chromatography; format: functional, organism-based
[6] = tested on: Enterococcus faecalis; test: Induction of VanA activity in vancomycin susceptible Enterococcus faecalis BM4110 harboring Van A gene assessed as UDP-MurNAc-tetrapeptide profile at 64 ug/ml […]; format: functional
In short: (§1)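 Ramoplanin (3 μg/ml) was then added for 15 min. Cytoplasmic precursors were extracted with 8% trichloroacetic acid (15 min, 4°C), desalted and run on HPLC. Each precursor is given as % of total late precursors (tetrapeptide, pentapeptide, pentadepsipeptide) from integrated peak areas.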

[7] = tested on: Enterococcus faecium; test: Induction of VanA activity in Enterococcus faecium ATCC 51559 expressing Van A gene assessed as UDP-MurNAc-tetrapeptide profile at 64 ug/ml […]; format: functional; in short: as §1
[8] = tested on: Enterococcus faecalis; test: Induction of VanA activity in Enterococcus faecalis ATCC 51299 expressing Van B gene assessed as UDP-MurNAc-tetrapeptide profile at 3 ug/ml […]; format: functional; in short: as §1
[9] = tested on: Enterococcus faecalis; test: Induction of VanA activity in Enterococcus faecalis ATCC 51575 expressing Van B gene assessed as UDP-MurNAc-tetrapeptide profile at 16 ug/ml […]; format: functional; in short: as §1
[10] = tested on: Enterococcus faecalis; test: Induction of VanA activity in vancomycin susceptible Enterococcus faecalis BM4110 assessed as UDP-MurNAc-pentapeptide profile at 1 ug/ml […]; format: functional; in short: as §1
[11] = tested on: Enterococcus faecalis; test: Induction of VanA activity in Enterococcus faecalis ATCC 51299 expressing Van B gene assessed as UDP-MurNAc-pentapeptide profile at 3 ug/ml […]; format: functional; in short: as §1
[12] = tested on: Enterococcus faecalis; test: Induction of VanA activity in Enterococcus faecalis ATCC 51575 expressing Van B gene assessed as UDP-MurNAc-pentapeptide profile at 16 ug/ml […]; format: functional; in short: as §1
[13] = tested on: Enterococcus faecalis; test: Induction of VanX activity in vancomycin susceptible Enterococcus faecalis BM4110 harboring Van A gene assessed as UDP-MurNAc-depsipeptide profile at 64 ug/ml […]; format: functional; in short: as §1
[14] = tested on: Enterococcus faecium; test: Induction of VanX activity in Enterococcus faecium ATCC 51559 expressing Van A gene assessed as UDP-MurNAc-depsipeptide profile at 64 ug/ml […]; format: functional; in short: as §1
[15] = tested on: Enterococcus faecalis; test: Induction of VanX activity in Enterococcus faecalis ATCC 51299 expressing Van B gene assessed as UDP-MurNAc-depsipeptide profile at 3 ug/ml […]; format: functional; in short: as §1
[16] = tested on: Enterococcus faecalis; test: Induction of VanX activity in Enterococcus faecalis ATCC 51575 expressing Van B gene assessed as UDP-MurNAc-depsipeptide profile at 16 ug/ml […]; format: functional; in short: as §1
[17] = tested on: Enterococcus faecalis; test: Antimicrobial activity against streptomycin-resistant, vancomycin-susceptible Enterococcus faecalis BM4110 by broth microdilution method; format: functional
In short: (§2)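 Broth microdilution MIC per CLSI-approved methods; strains maintained on tryptic soy agar with 5% sheep blood at 37°C.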

[18] = tested on: Enterococcus faecalis; test: Antimicrobial activity against Enterococcus faecalis BM4110 expressing VanA and harboring transposon tn1546 by broth microdilution method; format: functional; in short: as §2
[19] = tested on: Enterococcus faecalis; test: Antimicrobial activity against Enterococcus faecalis ATCC 51299 by broth microdilution method; format: functional; in short: as §2
[20] = tested on: Enterococcus faecalis; test: Antimicrobial activity against Enterococcus faecalis ATCC 51575 by broth microdilution method; format: functional
In short: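 Strains were grown on TSA with 5% sheep blood at 37°C. MIC was determined by broth microdilution following CLSI methods.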

[21] = tested on: Enterococcus faecalis; test: Induction of VanX activity in Enterococcus faecalis ATCC 51299 expressing Van B gene at 0.3 times MIC by high-performance liquid chromatography; format: functional, organism-based
[22] = tested on: Enterococcus faecalis; test: Induction of VanX activity in Enterococcus faecalis ATCC 51575 expressing Van B gene at 0.3 times MIC by high-performance liquid chromatography; format: functional, organism-based
[23] = tested on: Enterococcus faecalis; test: Induction of VanA activity in vancomycin susceptible Enterococcus faecalis BM4110 harboring Van A gene assessed as UDP-MurNAc-tetrapeptide profile at 4 ug/ml […]; format: functional; in short: as §1
[24] = tested on: Enterococcus faecium; test: Induction of VanA activity in Enterococcus faecium ATCC 51559 expressing Van A gene assessed as UDP-MurNAc-tetrapeptide profile at 4 ug/ml […]; format: functional
In short: (§3)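 Ramoplanin (3 μg/ml) was then added for 15 min. Cytoplasmic precursors were extracted with 8% TCA (15 min, 4°C), desalted and analysed by HPLC. Each precursor (tetrapeptide, pentapeptide, pentadepsipeptide) is expressed as a percentage of total late precursors from integrated peak areas.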

[25] = tested on: Enterococcus faecalis; test: Induction of VanA activity in vancomycin susceptible Enterococcus faecalis BM4110 assessed as UDP-MurNAc-pentapeptide profile at 0.1 ug/ml […]; format: functional; in short: as §3
[26] = tested on: Enterococcus faecium; test: Induction of VanA activity in Enterococcus faecium ATCC 51559 expressing Van A gene assessed as UDP-MurNAc-pentapeptide profile at 4 ug/ml […]; format: functional; in short: as §3
[27] = tested on: Enterococcus faecalis; test: Induction of VanA activity in Enterococcus faecalis ATCC 51299 expressing Van B gene assessed as UDP-MurNAc-pentapeptide profile at 0.1 ug/ml […]; format: functional; in short: as §3
[28] = tested on: Enterococcus faecalis; test: Induction of VanA activity in Enterococcus faecalis ATCC 51575 expressing Van B gene assessed as UDP-MurNAc-pentapeptide profile at 0.1 ug/ml […]; format: functional
[29] = tested on: Enterococcus faecalis; test: Induction of VanX activity in vancomycin susceptible Enterococcus faecalis BM4110 harboring Van A gene assessed as UDP-MurNAc-depsipeptide profile at 4 ug/ml […]; format: functional; in short: as §1
[30] = tested on: Enterococcus faecium; test: Induction of VanX activity in Enterococcus faecium ATCC 51559 expressing Van A gene assessed as UDP-MurNAc-depsipeptide profile at 4 ug/ml […]; format: functional; in short: as §3
[31] = tested on: Enterococcus faecium; test: Antimicrobial activity against Enterococcus faecium ATCC 51559 by broth microdilution method; format: functional; in short: as §2
[32] = tested on: Enterococcus faecalis; test: Induction of VanX activity in Enterococcus faecalis BM4110 expressing VanA and harboring transposon tn1546 at 0.4 times MIC by Western blotting relative to uninduced control; format: functional
In short: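 Cells grown in BHI at 37°C with telavancin, harvested and treated with mutanolysin, then sonicated. Soluble extract (35 ng protein) was run on a 4–12% polyacrylamide gel and transferred to PVDF. Blot probed with affinity-purified polyclonal anti-VanX (1/5,000), then IRDye 800CW goat anti-rabbit IgG (1/10,000), with infrared fluorescence detection. VanX amount expressed relative to basal level without antibiotic.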

[33] = tested on: Enterococcus faecalis; test: Induction of D,D-dipeptidase activity in Enterococcus faecalis BM4110 expressing VanA and harboring transposon tn1546 at 0.4 times MIC by Western blotting relative to uninduced control; format: functional

In the case of CN[C@H](CC(C)C)C(=O)N[C@H]1C(=O)N[C@@H](CC(N)=O)C(=O)N[C@H]2C(=O)N[C@H]3C(=O)N[C@H](C(=O)N[C@H](C(=O)O)c4cc(O)cc(O)c4-c4cc3ccc4O)[C@H](O)c3ccc(c(Cl)c3)Oc3cc2cc(c3O[C@@H]2O[C@H](CO)[C@@H](O)[C@H](O)[C@H]2O[C@H]2C[C@](C)(N)[C@H](O)[C@H](C)O2)Oc2ccc(cc2Cl)[C@H]1O [VANCOMYCIN], the Ki [1] is reported as 62 µM, the Activity [2] is reported as “Dose-dependent effect” and the Activity [3] is reported as “Dose-dependent effect”. The Activity [4] was “Active”, the Activity [5] was “Active” and the Activity [6] was 27%. For the same compound, the Activity [7] was 41%, the Activity [8] was 6% and the Activity [9] was 4%. It also gave an Activity [10] of 100%, an Activity [11] of 19% and an Activity [12] of 10%. The Activity [13] was 73%, the Activity [14] was 59% and the Activity [15] was 75%. It also gave an Activity [16] of 86%, an MIC [17] of 2 µg/mL (≈ 1.38 µM) and an MIC [18] of 1020 µg/mL (≈ 707 µM). The MIC [19] was 16 µg/mL (≈ 11 µM) and the MIC [20] was 256 µg/mL (≈ 177 µM).
For CCCCCCCCCCNCCN[C@@]1(C)C[C@H](O[C@H]2[C@H](Oc3c4cc5cc3Oc3ccc(cc3Cl)[C@@H](O)[C@@H](NC(=O)[C@@H](CC(C)C)NC)C(=O)N[C@@H](CC(N)=O)C(=O)N[C@H]5C(=O)N[C@H]3C(=O)N[C@H](C(=O)N[C@H](C(=O)O)c5cc(O)c(CNCP(=O)(O)O)c(O)c5-c5cc3ccc5O)[C@H](O)c3ccc(c(Cl)c3)O4)O[C@H](CO)[C@@H](O)[C@@H]2O)O[C@@H](C)[C@H]1O [TELAVANCIN], the Activity [21] was “inactive”, the Activity [22] was “inactive” and the Activity [23] was 26%. For the same compound, the Activity [24] was 40%, the Activity [25] was 100% and the Activity [26] was 8%. For the same compound, the Activity [27] was 100%, the Activity [28] was 100% and the Activity [29] was 74%. It also gave an Activity [30] of 52%, an MIC [17] of 1 µg/mL (≈ 0.57 µM) and an MIC [18] of 8 µg/mL (≈ 4.56 µM). It also gave an MIC [31] of 8 µg/mL (≈ 4.56 µM), an MIC [19] of 1 µg/mL (≈ 0.57 µM) and an MIC [20] of 0.5 µg/mL (≈ 0.285 µM). The “fold change (FC)” value [32] was 4 and the “fold change (FC)” value [33] was 6.
